Screens from PubChem.
Most compounds without a hit are left out; they make up all but 1.8% or so of the library.
MT1-MMP act inh – blocks activation of human MT1-MMP | AID 651647 | HT1080 RFP-PRO-GFP cells, GFP/RFP ratio fluorescence, overnight; percent of plate control window, DMSO zero | actives 0.061% (n = 360,000) | GFP/RFP ratio change, % at 20 µM;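 active = GFP/RFP ratio change of at least 30% with cell ATP level not reduced by more than half and red fluorescence within 50% of control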
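Test system: HT1080 cells expressing an RFP-PRO-GFP fluorescent reporter construct / Compound dosing: single-point 20 µM compound, 1% DMSO / Schedule: cells overnight before dosing, compound overnight, 37 °C, 5% CO2 / Evaluation: GFP/RFP fluorescence ratio / Control set: DMSO and RFP-L50D-GFP cell wells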
SKN-1 block – C. elegans SKN-1 inhibition. C. elegans VP596 Pgst-4::GFP/RFP ratio, acrylamide-induced, 24 h. inhibition, % at 21.8 µM. actives 0.49% (n = 360,000). AID 624304;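 active = interference check ratio from 0.5 to 1.5 plus GFP to RFP signal ratio inhibition reaching or exceeding a fixed threshold, cut at about 30% in these data, passing the limit was not always enough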
hiPSC survival – hiPSC single-cell survival enhancement. survival enhancement, % at 20 µM. actives 0.044% (n = 360,000). AID 602274. ATPlite luminescence; 100% = ROCK inhibitor wells, 0% = DMSO; in the data active = survival enhancement above about 18%;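 also: cells exposed to compounds for 16 hours before the ATP read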
rRNA inh HTS – inhibitors of bacterial rRNA selective over humanized ribosomes; E. coli WT GFP vs humanized-ribosome RFP mutants, fluorescence, 24 h; hits give low values; DMSO median 0, no signal -100; GFP signal change (wild-type ribosome), % (concentration not given with the values); actives 1.6% (n = 350,000);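 active = significant combined selectivity score with lowered wild-type GFP, culture density cut under 30%, mutant RFP and density less affected; inactive = any of these conditions unmet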
DAGLB inh – blocks human DAGLB lipase activity; AID 504411; actives 0.059% (n = 340,000); Q8NCG7; HEK293T DAGLB membrane lysate, EnzChek fluorogenic substrate; inhibition, % at 5.17 µM; in the data active = inhibition above about 34%;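 also: 0% = enzyme with vehicle and 100% = wells lacking enzyme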
Target sequence (Q8NCG7 whole entry, looked up): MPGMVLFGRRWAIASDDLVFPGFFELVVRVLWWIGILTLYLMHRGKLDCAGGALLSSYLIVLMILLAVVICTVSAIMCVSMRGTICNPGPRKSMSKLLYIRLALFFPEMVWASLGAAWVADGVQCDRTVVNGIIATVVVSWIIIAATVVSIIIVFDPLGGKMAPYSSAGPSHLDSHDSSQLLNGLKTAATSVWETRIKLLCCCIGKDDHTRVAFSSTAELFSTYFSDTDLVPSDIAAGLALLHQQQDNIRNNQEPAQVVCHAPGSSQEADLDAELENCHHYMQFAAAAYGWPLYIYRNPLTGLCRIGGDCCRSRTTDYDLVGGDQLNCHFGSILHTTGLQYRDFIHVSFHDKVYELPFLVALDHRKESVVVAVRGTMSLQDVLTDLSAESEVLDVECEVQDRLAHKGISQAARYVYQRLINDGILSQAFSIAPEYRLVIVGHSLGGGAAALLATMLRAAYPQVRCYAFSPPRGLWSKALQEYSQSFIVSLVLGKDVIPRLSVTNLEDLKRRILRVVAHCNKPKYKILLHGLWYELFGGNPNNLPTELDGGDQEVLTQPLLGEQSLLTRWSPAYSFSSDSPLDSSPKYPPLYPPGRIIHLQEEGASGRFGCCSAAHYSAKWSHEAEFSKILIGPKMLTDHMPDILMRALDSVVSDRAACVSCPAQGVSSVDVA
Cneo AK release – causes C. neoformans cell lysis. adenylate kinase release luminescence, 4 h; normalised: neutral wells 0, clomiphene wells 100. lysis activity, % at 15 µM. actives 0.2% (n = 360,000). AID 651654;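 active = mean lysis activity across replicates of at least 80%, whatever share of replicates individually reach that level; inactive = mean lysis activity below 80%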
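Signal: Adenylate kinase release luminescence | Assay system: Log-phase Cryptococcus neoformans yeast cells | Input: Cells at 5 × 10^6 per mL | Buffer or medium: Fresh YPD growth medium | Compound: Single dose | Schedule: Static 4 h at 37 °C with compound, 1 h detection | Controls: Clomiphene | Read-out: Luminescence rise reflecting yeast cell lysis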
An asterisk follows results filed as active; · = not tested or not shown; ! = a repeat was not active.

SMILES	MT1-MMP act inh	SKN-1 block	hiPSC survival	rRNA inh HTS	DAGLB inh	Cneo AK release
CCO[C@@H]1OC(C(=O)N2CCN(Cc3ccccc3)CC2)=C[C@H](c2ccc3c(c2)OCO3)[C@H]1CCCO	·	·	·	·	·	-0.6
Cc1onc(-c2c(F)cccc2Cl)c1C(=O)N1CCSCC1	3.2	16.6	-0.2	-28.9*	·	-0.8
O=C(CN1c2ccccc2Sc2ccccc21)NNC(=S)Nc1ccc(Cl)cc1	4.3	20.9	-0.6	-47.7*	7.2	1.2
C[C@H](CO)N1C[C@H](C)[C@H](CN(C)C(=O)C2CCCCC2)OCCCC[C@H](C)Oc2ccc(NC(=O)C3CCCCC3)cc2C1=O	·	·	·	-6.4	·	-0.7
CC(=O)c1c(C)[nH]c(C(=O)OCC(=O)N2CCc3ccccc3C2)c1C	2.5	11.8	0.0	-22.2*	0.8	-0.4
C[C@H](CO)N1C[C@H](C)[C@H](CN(C)Cc2ccc(C(=O)Nc3ccccc3N)cc2)Oc2c(NS(=O)(=O)c3cccs3)cccc2C1=O	·	·	·	-4.2	·	49.7
N#Cc1c(Cl)cccc1Oc1ccc(S(=O)(=O)Nc2ccccc2)cc1	3.4	10.4	0.2	-28.5*	·	-1.0
O=C(NCc1ccccc1)C1CCCN(c2ncnc3c2nc2n3CCCCC2)C1 (stereo not drawn)	-1.0	-3.4	-0.3	-6.2	-0.8	-11.2
C/C=C/c1ccc([C@@H]2[C@@H](C#N)N(C(=O)Cc3ccccn3)[C@@H]2CO)cc1	·	·	·	-1.8	·	3.2
Oc1c(/C=N/Nc2cccc3cccnc23)ccc2ccccc12	7.0	5.8	0.3	·	-0.5	-1.0
O=C(NCc1ccccc1Cl)[C@H]1CCCN1C(=O)[C@H]1CCCN1C(=O)c1cccc2ccccc12	7.5	2.5	0.2	-22.9*	·	·
CO[C@@H]1CN(C)C(=O)c2ccc(NS(=O)(=O)c3ccccc3F)cc2OC[C@@H](C)NC[C@@H]1C	·	·	·	1.5	·	·
Cc1cccc(/C=c2\s/c(=C\C(=O)C(C)(C)C)[nH]c2=O)c1	-4.9	6.0	3.2	·	-2.9	·
CC(C)CCNC(=O)NC(=O)COC(=O)/C=C/c1cnc2ccccc2n1	-3.7	37.3*	5.4	·	2.6	0.3
Brc1ccc(-c2cn3cccnc3n2)cc1	-3.2	48.1*	-3.3	·	-0.1	-1.2
C[C@@H]1CCCCO[C@@H](CN(C)C(=O)Cc2ccccc2)[C@@H](C)CN([C@@H](C)CO)C(=O)c2cc(NS(=O)(=O)c3ccc(F)cc3)ccc2O1	·	·	·	-2.5	·	11.2
C[C@@H]1CN([C@@H](C)CO)C(=O)Cc2cc(NC(=O)Cc3ccccc3)ccc2O[C@H]1CN(C)C(=O)Nc1ccc2c(c1)OCO2	·	·	·	-0.8	·	-2.9
S=c1[nH]nc(-c2ccc3ccccc3n2)n1-c1ccc(Cl)cc1	-1.5	6.4	-0.9	·	7.4	0.8
Cc1noc(C)c1S(=O)(=O)Nc1ccc2c(c1)C(=O)N([C@H](C)CO)C[C@H](C)[C@@H](CN(C)CC1CCCCC1)OCCCC[C@H](C)O2	·	·	·	-0.8	·	1.3
Cc1ccc(OCc2ccc(C(=O)N3CCCC3)o2)c([N+](=O)[O-])c1	4.3	11.1	-0.3	-19.2	-0.5	-1.0
Cc1noc(C)c1S(=O)(=O)Nc1ccccc1Oc1ccccc1	-1.9	8.2	-0.5	-21.6*	0.1	·
CCNC(=O)[C@@H]1[C@@H](CO)[C@@H]2Cn3c(ccc(C4=CCCCC4)c3=O)[C@@H]2N1C(=O)CC1CC1	·	·	·	1.6	·	54.6
O=C(CSc1nc2ccccc2c2nc3ccccc3n12)NCc1ccco1	-1.5	47.8*	-1.8	·	-0.5	-0.4
COc1cccc(CN2[C@@H](CO)[C@@H](c3ccccc3)C23CN(C(=O)C2CCOCC2)C3)c1	·	·	·	1.7	·	·
COc1ccccc1N(CN1C(=O)c2ccccc2C1=O)C(=O)c1cccc(C)c1	3.3	-8.3	-0.1	-29.8*	-0.9	·
SMILES	MT1-MMP act inh	SKN-1 block	hiPSC survival	rRNA inh HTS	DAGLB inh	Cneo AK release
O=C(O)c1cc(S(=O)(=O)N2CCN(C(c3ccccc3)c3ccccc3)CC2)ccc1Cl	-6.7	2.0	-0.1	-16.1*	8.9	-2.0
Cc1ccc(NC(=O)CCc2c(C)nn(-c3ccc(N4CCCCC4)nn3)c2C)cc1	5.1	8.2	-0.3	-25.1*	-3.4	-0.2
O=C(O)c1ccc(N/N=C/C=C/c2ccc([N+](=O)[O-])o2)cc1	-16.2	27.6	0.0	-31.8*	21.5	-0.3
C[C@H]1CCCCO[C@H](CN(C)Cc2ccncc2)[C@@H](C)CN([C@@H](C)CO)C(=O)c2cc(NC(=O)CCCN(C)C)ccc2O1	·	·	·	-0.3	·	98.3*
COc1ccc(NC(=O)Nc2ccc3c(c2)CC(=O)N([C@@H](C)CO)C[C@@H](C)[C@H](CN(C)Cc2ccc(C(=O)O)cc2)O3)cc1	·	·	·	0.0	·	-4.4
CCS(=O)(=O)N1CCCCN2[C@H](C1)[C@@H](c1ccc(-c3ccc(C#N)cc3)cc1)[C@@H]2CO	·	·	·	-2.1	·	90.9*
c1ccc(N2CCN(c3cnc4ccccc4n3)CC2)cc1	-1.2	47.0*	-0.4	·	-7.8	-5.2
CCn1c(SCC(=O)Nc2ccccc2)nc2c(c1=O)SCC2	3.1	11.2	2.1	·	-3.1	-0.8
Cc1ccccc1Nc1nc(N)nc(-c2oc3ccccc3c2C)n1	-7.3	9.2	0.3	-36.5*	·	5.5
CS(=O)(=O)Nc1ccc2c(c1)[C@H]1C[C@H](CC(=O)NCC(F)(F)F)O[C@H](CO)[C@H]1O2	·	·	·	5.8	·	-1.1
O/N=C(/CCc1ccccc1)c1ccc2c(c1)OCCO2	4.2	-1.0	0.0	-25.0*	-13.7	-1.5
COCc1cc(C)nc(SCC(=O)Nc2ccc3[nH]c(=O)[nH]c3c2)c1C#N	5.7	7.3	0.4	2.2	-3.1	-1.2
c1ccc(CNc2nc(-c3cccnc3)nc3ccccc23)cc1	3.1	21.9	-0.7	-63.7	-2.2	15.8
Cc1onc(-c2c(Cl)cccc2Cl)c1C(=O)NN1CCCCCC1	-6.4	2.6	0.1	-13.2*	0.2	1.9
COc1cccc(S(=O)(=O)Nc2ccc3c(c2)C(=O)N(C)C[C@H](OC)[C@H](C)CN(Cc2ccccc2F)[C@@H](C)CO3)c1	-2.7	3.6	·	-18.4*!	·	0.6
O=C(C[C@H]1CC[C@H]2[C@@H](COC[C@@H](O)CN2Cc2nccs2)O1)NCc1ccccc1F	·	·	·	2.4	·	0.2
c1ccc(Cn2nnc3c(NCCN4CCOCC4)ncnc32)cc1	1.6	43.8*	-0.6	8.3	2.3	·
